Screens: PubChem, several laboratories
This is a sample that favours compounds with a hit; in the whole collection about 3.7% have one here.
MC4R ag barr: MC4R agonists recruiting beta-arrestin, primary screen, cell-based, luminescence, agonist arm of biased-ligand search. Melanocortin receptor 4 (Homo sapiens), P32245. U2OS MC4R beta-arrestin complementation; percent of melanotan II response, DMSO zero. activation, % at 8.9 µM. 0.98% of 360,000 active. AID 540308, 2011;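 active means activation above a per-plate cutoff, the mean activation of sample wells on that plate plus 3 SD, cut at about 8% in these data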
Target sequence (P32245 whole entry, looked up): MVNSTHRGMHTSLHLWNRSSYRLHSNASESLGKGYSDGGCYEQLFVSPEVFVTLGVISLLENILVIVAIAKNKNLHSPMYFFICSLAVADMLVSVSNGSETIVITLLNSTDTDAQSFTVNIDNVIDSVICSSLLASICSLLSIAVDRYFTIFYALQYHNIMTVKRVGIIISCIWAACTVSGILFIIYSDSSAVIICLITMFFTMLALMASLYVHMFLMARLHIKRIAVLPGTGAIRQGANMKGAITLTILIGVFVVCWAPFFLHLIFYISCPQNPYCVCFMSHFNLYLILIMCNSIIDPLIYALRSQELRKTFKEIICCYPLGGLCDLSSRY
Granule exo inh: LAMP-1 surface exposure blockers, TALL-104 cells – cell-based, flow cytometry, MLPCN library, primary screen; TALL-104 LAMP-1 surface exposure; cells stimulated with thapsigargin and PMA; inhibition, % at 10 µM; 0.66% of 360,000 active; AID 651702, 2012;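 active means inhibition above about 55%, limit read from the data; inconclusive means no clear call, values can overlap the other calls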
Myeloid diff 2: induction of myeloid progenitor differentiation, primary screen, cell-based, flow cytometry, MLPCN library. ER-HoxA9 myeloid progenitors, lysozyme-GFP differentiation. calls only at 10 µM. 1% of 360,000 active. AID 624256, 2012;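 active means normalized GFP-positive differentiation at or above the plate's own cutoff, the solvent-only control mean plus 3 SD; inconclusive means no clear call, values can overlap the other calls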;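 further: cells exposed to compound for four days before flow analysis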
MC4R antagonist: MC4R antagonists of cAMP signaling, primary screen, cell-based, TR-FRET, antagonist arm of biased-ligand search. Melanocortin receptor 4 (Homo sapiens), P32245. MC4R-expressing cells, MTII-stimulated cAMP, LANCE TR-FRET. inhibition, % at 6.5 µM. 0.48% of 360,000 active;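 active means inhibition above its plate's cutoff, the mean of tested wells on that plate plus 3 SD, cut at about 29% in these data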
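Assay system: U2OS-MC4R stable cell line; Also added: Melanotan II; Technique: Eu-cAMP/anti-cAMP TR-FRET, emission 671 nm; Times: 30-min compound, 1-h challenge, 1-h detection, room temperature.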
EBI2 block: EBI2 receptor antagonists, beta-arrestin recruitment, primary screen, cell-based, luminescence, 7a,25-OHC stimulation, uHTS; 0.81% of 360,000 active; AID 651636, 2012; 7a,25-OHC stimulated; G-protein coupled receptor 183 (Homo sapiens), P32249; inhibition, % at 5 µM; in the data active means inhibition above about 38%;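 further: enzyme fragment complementation signal reports receptor beta-arrestin coupling in cells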
Of the large screens only hits and unclear results are named; the others gave an inactive call.

O=C(NCCc1c[nH]c2ccccc12)C1CCN(S(=O)(=O)c2ccccc2)CC1	none
Nc1ccc2nc3c(=O)n(CCc4ccccc4)c(=O)[nH]c3nc2c1	Myeloid diff 2 active
O=C1Nc2ccccc2C1(c1ccccc1)c1ccccc1	MC4R ag barr 37
CNC(=O)CS(=O)(=O)CC(=O)Nc1cc(OC(C)C)c(Cl)cc1Cl	none
Nc1ccc(C(=O)NCC(=O)O)cc1	Myeloid diff 2 active
COc1ccccc1N1CCN(C(=O)/C=C/c2cccc([N+](=O)[O-])c2)CC1	none
Cc1ccc(NCc2n[nH]c(=S)n2-c2ccccc2)c(C)c1	none
CC(C)c1ccc(NC2CCCN(C(=O)CCN3CCCC3=O)C2)cc1 (stereo not drawn)	Myeloid diff 2 active
Cc1cc(C)nc(SCC(=O)Nc2ncc(Cc3cccc(Cl)c3Cl)s2)n1	MC4R ag barr 8.8
CC1=C(C(=O)OCc2ccccc2)C(c2ccc(C)cc2)NC(=O)N1 (stereo not drawn)	none
O=[N+]([O-])c1ccc(Cl)c(C2Nc3cccc4cccc(c34)N2)c1	Granule exo inh 56
Cc1ccc(S(=O)(=O)N2CCCCC2C(=O)Nc2ccc(N(C)C)cc2)cc1 (stereo not drawn)	none
Cc1csc(=O)n1CC(=O)OCC(=O)NNC(=O)c1ccc(Cl)cc1	none
N#C/C(=C\c1ccc(Cl)cc1)c1nc(-c2ccco2)cs1	Myeloid diff 2 active
COc1ccc(-n2c(SCC(=O)Nc3cc(C(=O)O)ccc3C)nc3ccccc3c2=O)cc1Cl	none
Clc1ccc(CSc2nccn2Cc2ccccc2)cc1	EBI2 block 77
O=C(NCc1cccc(F)c1)c1[nH]c(C(F)(F)F)nc1-c1ccccc1	none (no result: MC4R ag barr, MC4R antagonist)
COC(C(=O)Nc1cccc(F)c1)c1ccccc1 (stereo not drawn)	Myeloid diff 2 active
N#C/C(=C\c1ccc(N2CCOCC2)o1)C(=O)Nc1ccc(O)cc1	Myeloid diff 2 active
COc1ccc(C(=O)NC(=S)Nc2cccc(Cl)c2N2CCOCC2)cc1[N+](=O)[O-]	EBI2 block 42
COc1ccc(CNc2oc(COc3ccccc3Cl)nc2C#N)cc1	none
CCCc1c(C(=O)Nc2ccc(F)cc2C)cnn1-c1ccccc1	none
COc1ccc(OCC(=O)Nc2ccc(N3CCN(C(=O)c4ccccc4C)CC3)cc2)cc1	Myeloid diff 2 active
CCc1cc(=O)oc2cc(OCc3ccc(C(=O)O)o3)ccc12	Myeloid diff 2 active
Cc1cc(C)nc(NC2=NCC(=O)N2c2ccc(F)c(Cl)c2)n1	none
COc1cc(C(=O)OCC(=O)c2ccccc2)cc2c1OCCO2	none
CC1CC2(CC(CN(C3CCCCC3)C3CCCCC3)OC2=O)C(=O)O1 (stereo not drawn)	none (no result: MC4R ag barr, MC4R antagonist)
CCOC(=O)c1c(C)n(OCc2ccccc2)c2ccc3nonc3c12	MC4R ag barr 8.8
CN1CCc2nc(SCC(=O)Nc3ccc(OC(F)(F)F)cc3)c(C#N)c(-c3cccs3)c2C1	Myeloid diff 2 active
CC1CCc2cccc3c2N1c1cc(C#N)c(C#N)cc1O3 (stereo not drawn)	Myeloid diff 2 active
CCn1ccnc1CN(C)C(=O)C1CCC(=O)N(Cc2cccc(C(F)(F)F)c2)C1 (stereo not drawn)	none
CCCN1C(=O)S/C(=C\c2ccc(N3CCOCC3)o2)C1=O	Granule exo inh 81 (no result: Myeloid diff 2)
CCOC(=O)C1C(=O)C=C(/C=C/c2ccc(N(C)C)cc2)CC1c1ccccc1 (stereo not drawn)	Myeloid diff 2 active
COCCNc1nc(Oc2cncc(Cl)c2)c2sccc2n1	none
CCN(CC)c1ccc(-c2nnc(SCC(=O)Nc3ccccc3C#N)n2-c2ccccc2)cc1	Granule exo inh 88
Cc1cc2nc3c(nc2cc1C)C(O)=C3O	none
CC1CCN(C(=O)c2ccc3c(c2NCCO)C(=O)c2ccccc2C3=O)CC1	EBI2 block 46
CCOC(=O)c1c(NC(=O)c2cccs2)sc2c1CCCC2	none
O=C(C1CCC(=O)N(C2CCCC2)C1)N1CCN(Cc2cccc(F)c2)CC1 (stereo not drawn)	Myeloid diff 2 active
CC(=O)c1nn(-c2cccc(Br)c2)cc1C(=O)c1ccccc1	MC4R ag barr 9.4
O=C(C1=C[C@@H](c2ccc(C(F)(F)F)cc2)C[C@@H](OCc2ccc(CO)cc2)O1)N1CCN(Cc2ccc3c(c2)OCO3)CC1	none
N#C/C(=C/c1ccc(N2CCOCC2)o1)c1ccc(Br)cc1	Granule exo inh 67.4, Myeloid diff 2 active
O=C(OCC12CC3CC(CC(C3)C1)C2)c1ccc(NCc2cc(O)ccc2O)cc1	MC4R ag barr 11, Myeloid diff 2 inconclusive
NC(=O)Cc1nc(-c2ccc(Br)cc2)cs1	none
Oc1ccc(CN2CCN(Cc3ccccc3)CC2)c2cccnc12	EBI2 block 68
Nc1ccccc1N=c1ssnc1Cl	none
N#CC(=C1CCCC1)c1nc(-c2ccccc2O)cs1	EBI2 block 65
COc1ccc(NC(=O)COC(=O)/C=C/c2cnc3ccccc3n2)cc1	none
Cc1ccc(OCC(=O)Nc2ccc3c4c(cccc24)CC3)c(C)c1	Myeloid diff 2 active
COc1cc(N2CCCC2)c(OC)cc1/C=C1/NC(=S)NC1=O	Myeloid diff 2 active
O=C(NCCOc1ccccc1)c1cc([N+](=O)[O-])ccc1N1CCOCC1	Myeloid diff 2 inconclusive, EBI2 block 58.9
CCOC(=O)c1c(NC(=O)C2CCCO2)sc(C(N)=O)c1C (stereo not drawn)	none
CSc1nnc(CCCCCCCCc2nnc(SC)o2)o1	none
Cc1ccc2oc(-c3cccc(NC(=O)Cc4cccs4)c3)nc2c1	MC4R ag barr 13
c1ccc(C[C@H]2CN=C(Nc3ccccc3)N2CC2CCCCC2)cc1	Myeloid diff 2 active
Cc1ccnc(N2C(=O)c3cccc4c([N+](=O)[O-])ccc(c34)C2=O)c1	Granule exo inh 77, Myeloid diff 2 inconclusive
CCn1c2ccccc2c2nnc(SCc3ccccc3)nc21	none
CC(=O)C1CCC2C3CC(O)C4=CC(=O)CCC4(C)C3C(=O)CC12C (stereo not drawn)	Myeloid diff 2 active
CC1=C(C(=O)Nc2ccccc2)C(c2ccc(C)o2)n2c(s/c(=C\c3ccco3)c2=O)=N1 (stereo not drawn)	Myeloid diff 2 active
O=C1CSC(=Nc2cccc([N+](=O)[O-])c2)N1	none
COc1ccccc1CNC(=O)COC(=O)CSc1ccc(F)cc1	none
CC(=O)Oc1cc2c(C(=O)NCc3ccncc3)c(C)oc2c2ccccc12	Myeloid diff 2 active
